Experimental findings from the array DNA melting data of Ke et al. (doi:10.1101/2024.01.08.574731) are described below.

A short description of data set [1]: melting temperature; fluorescence melt of hairpins on a sequencing array, two-state fit, raised by 9.35 °C to match UV melts. The note with it: sodium 0.088 M. The gist of the method:
(§1)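 Cy3 fluorescence of library hairpins on a sequenced MiSeq flow cell, with annealed Cy3 and quencher oligos, was imaged in 50 mM Na-HEPES pH 8.0, 25 mM NaCl in 2.5 °C steps up to 60 °C. Signals were normalised to pre-quench Cy3 and to control variants. Melting temperature and folding enthalpy came from bootstrapped two-state fits, inverse-variance combined over four replicates. Fitted temperatures were raised by 9.35 °C to match UV melts.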

The nature of data set [2]: folding enthalpy; higher = less favourable; fluorescence melt of hairpins on a sequencing array, two-state fit. The note with it: sodium 0.088 M. The method in brief: as §1

As to GGCTGCGAAAGCAGTGCC ((((((....)))..))), the Tm in data set [1] came to 51.7 °C. In data set [2], the folding enthalpy is -12.1 kcal/mol.
On the same counts, the results for GTGGGACGAAAGTCACAC (((.(((....))).))) are 68.9 °C and -29.6 kcal/mol.
As for GTCGGCGAAAGCCATGAC ((((((....)))..))), the Tm in data set [1] stood at 42.4 °C. The folding enthalpy in data set [2] was -13.9 kcal/mol.
On the same counts, the results for GCATCGCGAAAGCGTGC (((.(((....)))))) are 63.8 °C and -19.7 kcal/mol.
Consider GGCTTTGAAAAAAGCC ((((((....)))))), for which, in data set [1], the Tm worked out at 57.6 °C. Further, the folding enthalpy in data set [2] is -38.5 kcal/mol.
With GATCATTTGAATGATC ((((((....)))))), the Tm in data set [1] turned out to be 48.2 °C. The folding enthalpy in data set [2] was -35.4 kcal/mol.
On the same counts, the results for GCAAGTCGAAAGACTGC (((.(((....)))))) are 57.1 °C and -25.8 kcal/mol.
Turning to GCCAGGCGAAAGCGAGGC (((..((....))..))), the Tm in data set [1] came to 59.4 °C. Further, the folding enthalpy in data set [2] was -21.1 kcal/mol.
GGGATCGAAAGATGCCCC ((((((....)))..))): the Tm in data set [1] amounted to 49.2 °C. In data set [2], the folding enthalpy was -15 kcal/mol.
On the same counts, the results for GCCGATTCGAAAGAAGGC (((..(((....)))))) are 43.2 °C and -28.9 kcal/mol.
On the same counts, the results for GTAGGACGAAAGTCATAC (((.(((....))).))) are 52.5 °C and -28.1 kcal/mol.
Regarding GCAGGCGGAAACGCCTAC (.(((((....))))).), the Tm in data set [1] was determined as 43.9 °C. The folding enthalpy in data set [2] was -9.53 kcal/mol.
On the same counts, the results for GATCAGTACCTGATC ((((((...)))))) are 48.9 °C and -44.9 kcal/mol.
On the same counts, the results for GATCTTGCTGAAGATC ((((((....)))))) are 43.2 °C and -31.4 kcal/mol.
On to GCAGGCGAAAGCCGATGC ((((((....)))..))), for which, in data set [1], the Tm was 53.9 °C. Besides, the folding enthalpy in data set [2] was -13.3 kcal/mol.
For GCGTCCGAAAGGACACGC ((((((....)))..))), in data set [1], the Tm came to 60 °C. For the same sequence, in data set [2], the folding enthalpy is -14.6 kcal/mol.
On the same counts, the results for GCACGAGGAAACTCGCAC (..((((....))))..) are 25.5 °C and -8.67 kcal/mol.
On the same counts, the results for GCCTCCCGAAAGGGCGGC (((.(((....))).))) are 61.3 °C and -34.4 kcal/mol.
As to GTACAGCGAAAGCTCTAC (((.(((....))).))), the Tm in data set [1] was found to be 29.5 °C. Moreover, the folding enthalpy in data set [2] is -17.3 kcal/mol.
Consider GCTCTGCGAAAGCCAAGC (((..((....))..))), for which the Tm in data set [1] was 34.8 °C. Further, the folding enthalpy in data set [2] was -13.9 kcal/mol.
With GTGAACACGAAAGTGCAC (((..(((....)))))), the Tm in data set [1] turned out to be 41.2 °C. In data set [2], the folding enthalpy is -14.1 kcal/mol.
On the same counts, the results for GCACTTTCGAAAGAATGC (((..(((....)))))) are 33.2 °C and -14.6 kcal/mol.
On the same counts, the results for GGATAACCGAAAGGTTCC (((..(((....)))))) are 32.4 °C and -14.1 kcal/mol.
On the same counts, the results for AGCATGAAAATGCT (((((....))))) are 50 °C and -22.2 kcal/mol.
Regarding GTATGACGAAAGTCCTAC (((.(((....))).))), in data set [1], the Tm was 38.9 °C. Further, the folding enthalpy in data set [2] was -24.3 kcal/mol.
On the same counts, the results for GGGAAATCGAAAGATCCC (((..(((....)))))) are 36 °C and -21.6 kcal/mol.
On the same counts, the results for GATCAGGTGACTGATC ((((((....)))))) are 54.9 °C and -46.4 kcal/mol.
On the same counts, the results for GCAAACGAAAGTTTATGC ((((((....)))..))) are 31.9 °C and -17.2 kcal/mol.
As for GCAACCGGAAACGATTGC ((((.((....)).)))), the Tm in data set [1] worked out at 47.4 °C. Further, in data set [2], the folding enthalpy was -31.5 kcal/mol.
On the same counts, the results for GGTGTCGAAAGACGTACC ((((((....)))..))) are 41.9 °C and -19.3 kcal/mol.
As for GCCACACGAAAGTGAGGC (((.(((....))).))), in data set [1], the Tm came to 66.2 °C. In addition, in data set [2], the folding enthalpy was -35.8 kcal/mol.
On the same counts, the results for CGGTTCCGGAAACGGCCG (((..(((....)))))) are 43.3 °C and -21 kcal/mol.
On the same counts, the results for GGAACCGAAAGGTCCTCC ((((((....)))..))) are 50.2 °C and -17.5 kcal/mol.
On the same counts, the results for GTGACGGGAAACCACCAC (((..((....))..))) are 27.4 °C and -15.7 kcal/mol.
With GACGCTGGAAACAACGCC (.((.((....)).)).), in data set [1], the Tm was 28.2 °C. The folding enthalpy in data set [2] was -12.6 kcal/mol.
On the same counts, the results for GCAAGGGCGAAAGCCTGC (((..(((....)))))) are 50.9 °C and -14 kcal/mol.
On the same counts, the results for GAGTGAGGAAACTTGCTC (((..((....))..))) are 37.5 °C and -12.9 kcal/mol.
On the same counts, the results for GCGAGCGAAAGCTGACGC ((((((....)))..))) are 51.1 °C and -24.7 kcal/mol.
In the case of GCCCGGCGAAAGCCGTGC ((.((((....)))).)), in data set [1], the Tm was determined as 59.8 °C. Also, the folding enthalpy in data set [2] is -13.9 kcal/mol.
As for GATCCTCACAAGGATC ((((((....)))))), the Tm in data set [1] amounted to 53 °C. Moreover, in data set [2], the folding enthalpy is -33.6 kcal/mol.
Take GCGGAGACCGC ((((...)))): the Tm in data set [1] stood at 53.2 °C. For the same sequence, the folding enthalpy in data set [2] was -24.4 kcal/mol.
Regarding GATCACCGTTGTGATC ((((((....)))))), the Tm in data set [1] stood at 55.4 °C. Besides, the folding enthalpy in data set [2] was -39.8 kcal/mol.
On the same counts, the results for GTTGTCGAAAGACTAAC ((((((....))).))) are 38 °C and -16.9 kcal/mol.
For the sequence GATCACTTCGTGATC ((((((...)))))), the Tm in data set [1] worked out at 58.9 °C. In data set [2], the folding enthalpy is -46.6 kcal/mol.
With GCGTGGCGAAAGCAGCGC (((..((....))..))), the Tm in data set [1] was found to be 67.9 °C. For the same sequence, in data set [2], the folding enthalpy was -33.8 kcal/mol.
Regarding GCCTTCGAAAGAACGGC ((((((....))).))), the Tm in data set [1] was determined as 48.2 °C. Also, the folding enthalpy in data set [2] is -29.2 kcal/mol.
Take GATCCTCTCTAGGATC ((((((....)))))): the Tm in data set [1] was 51.6 °C. The folding enthalpy in data set [2] was -38.2 kcal/mol.
On the same counts, the results for GATCCGTCGTCGGATC ((((((....)))))) are 60.1 °C and -36.3 kcal/mol.
On the same counts, the results for GCCACCGAAAGGTAGGC ((((((....))).))) are 62.7 °C and -32.2 kcal/mol.
In the case of CGGTCGGAAACGAACCCG ((((((....)))..))), in data set [1], the Tm was found to be 38.2 °C. For the same sequence, the folding enthalpy in data set [2] is -19.3 kcal/mol.
Take GATCCTAGTAAGGATC ((((((....)))))): in data set [1], the Tm is 52.2 °C. For the same sequence, the folding enthalpy in data set [2] was -41.1 kcal/mol.
On the same counts, the results for GAGCCCGAAAGGGTTCTC ((((((....)))..))) are 66.9 °C and -19.9 kcal/mol.
On the same counts, the results for GCTACGCCGAAAGGCAGC (((..(((....)))))) are 42.3 °C and -11.9 kcal/mol.
GCAACCGAAAGGTAGTGC ((((((....)))..))): the Tm in data set [1] is 41.2 °C. In data set [2], the folding enthalpy is -20.1 kcal/mol.
Turning to GATCGTGAATACGATC ((((((....)))))), the Tm in data set [1] came to 61.7 °C. In data set [2], the folding enthalpy is -35 kcal/mol.
On the same counts, the results for GATCCTAAAAAGGATC ((((((....)))))) are 47.6 °C and -27.9 kcal/mol.
On the same counts, the results for GCCAACGAAAGTTCGGGC ((((((....)))..))) are 43.8 °C and -30 kcal/mol.
On the same counts, the results for GATCTGTGGGCAGATC ((((((....)))))) are 54.3 °C and -49.7 kcal/mol.
For GATCACGAAAGTGTGATC ((((((....)))..))), in data set [1], the Tm came out at 47.9 °C. The folding enthalpy in data set [2] was -27 kcal/mol.
GGGGCCGAAAGGCTTCCC ((((((....)))..))): in data set [1], the Tm came out at 46.4 °C. Besides, the folding enthalpy in data set [2] is -13.5 kcal/mol.
As for GGTGCCGAAAGGCCAACC ((((((....)))..))), the Tm in data set [1] was found to be 44.1 °C. In addition, the folding enthalpy in data set [2] was -12.7 kcal/mol.
As to GCGATCTTCGC ((((...)))), the Tm in data set [1] came out at 51.9 °C. For the same sequence, in data set [2], the folding enthalpy is -19.4 kcal/mol.
On the same counts, the results for GGTAGTGGAAACACTACC (((((((....))))))) are 62.9 °C and -46.8 kcal/mol.
On the same counts, the results for GATCTGTCCCAGATC ((((((...)))))) are 49.5 °C and -33.6 kcal/mol.
On the same counts, the results for GCTAGGGGAAACCCCAGC (((.(((....))).))) are 49.1 °C and -29.8 kcal/mol.
For GTAGCCGAAAGGCGATAC ((((((....)))..))), the Tm in data set [1] stood at 41.3 °C. The folding enthalpy in data set [2] is -9.43 kcal/mol.
As to GCACACGGAAACGTGCAC (..((((....))))..), the Tm in data set [1] was 33.2 °C. Further, the folding enthalpy in data set [2] is -9.99 kcal/mol.
On to GGTGCAGGAAACTGCGCC ((.((((....)))).)), for which the Tm in data set [1] worked out at 65.3 °C. Also, the folding enthalpy in data set [2] was -34.3 kcal/mol.
GTGTCGACGAAAGTCCAC (((..(((....)))))): in data set [1], the Tm was 37.2 °C. Further, in data set [2], the folding enthalpy is -17.8 kcal/mol.
On the same counts, the results for GCGTGCCGACGC ((((....)))) are 60.1 °C and -19.3 kcal/mol.
On the same counts, the results for GCCACGCGAAAGCGCCGC ((..(((....)))..)) are 29.1 °C and -8.83 kcal/mol.
GACGATGGAAACACCGTC ((((.((....)).)))): the Tm in data set [1] turned out to be 45.4 °C. Also, the folding enthalpy in data set [2] was -29.6 kcal/mol.
On the same counts, the results for GATCGGCTGACCGATC ((((((....)))))) are 56.2 °C and -40.4 kcal/mol.
In the case of GATCTACCCATAGATC ((((((....)))))), in data set [1], the Tm is 41.4 °C. In addition, the folding enthalpy in data set [2] is -35.8 kcal/mol.
